Experimental data published in ChEMBL document CHEMBL1649163, “Surfactants, aromatic and isoprenoid compounds, and fatty acid biosynthesis inhibitors suppress Staphylococcus aureus production of toxic shock syndrome toxin 1” (2009).

Legend:
Assay type in all cases: functional
Staphylococcus aureus [1] = test: microbe, parasite or virus in culture; settings: 24 h
Staphylococcus aureus [2] = test: Effect on growth in Staphylococcus aureus MN8 at 2.50 mM after 24 hrs (reference value: 100%)
How it was run: (§1)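 Test-tube growth assay: 10 ml growth medium (brain heart infusion with 10% fetal bovine serum, MgCl2, L-glutamine) inoculated to 5 × 10^6 CFU/ml from a 24 h 37°C preculture. Compound diluted in medium, or dissolved in methanol with methanol-matched controls. After 24 h at 37°C with 5% CO2, OD600 and viable counts read. Growth given as % of CFU/ml of untreated controls in the same experiment.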

Staphylococcus aureus [3] = test: Effect on growth in Staphylococcus aureus MN8 at 10.00 mM after 24 hrs (reference value: 100%)
How it was run: as §1

Staphylococcus aureus [4] = test: microbe, parasite or virus in culture; settings: 24 h; remark: listed apart in the source
Staphylococcus aureus [5] = test: microbe, parasite or virus in culture; settings: 24 h; remark: listed apart in the source
Staphylococcus aureus [6] = test: Effect on growth in Staphylococcus aureus MN8 at 5.00 mM after 24 hrs (reference value: 100%)
How it was run: as §1

Staphylococcus aureus [7] = test: Effect on growth in Staphylococcus aureus MN8 at 9.0 mM after 24 hrs (reference value: 100%)
How it was run: as §1

Staphylococcus aureus [8] = test: microbe, parasite or virus in culture; settings: 24 h; remark: listed apart in the source
Staphylococcus aureus [9] = test: microbe, parasite or virus in culture; settings: 24 h; remark: listed apart in the source
Staphylococcus aureus [10] = test: Effect on growth in Staphylococcus aureus MN8 at 1.00 mM after 24 hrs (reference value: 100%)
How it was run: as §1

Staphylococcus aureus [11] = test: Effect on growth in Staphylococcus aureus MN8 at 2.00 mM after 24 hrs (reference value: 100%)
How it was run: as §1

Staphylococcus aureus [12] = test: microbe, parasite or virus in culture; settings: 24 h; remark: listed apart in the source
Staphylococcus aureus [13] = test: microbe, parasite or virus in culture; settings: 24 h; remark: listed apart in the source
Staphylococcus aureus [14] = test: Effect on growth in Staphylococcus aureus MN8 at 10.7 mM after 24 hrs (reference value: 100%)
How it was run: as §1

Staphylococcus aureus [15] = test: Effect on growth in Staphylococcus aureus MN8 at 0.10 % after 24 hrs (reference value: 100%)
How it was run: as §1

Staphylococcus aureus [16] = test: Effect on growth in Staphylococcus aureus MN8 at 0.50 % after 24 hrs (reference value: 100%)
How it was run: as §1

Staphylococcus aureus [17] = test system: Staphylococcus aureus
Staphylococcus aureus [18] = test system: Staphylococcus aureus; remark: listed apart in the source
Staphylococcus aureus [19] = test system: Staphylococcus aureus; remark: listed apart in the source
Staphylococcus aureus [20] = test: Effect on growth in Staphylococcus aureus MN8 at 0.20 % after 24 hrs (reference value: 100%)
How it was run: as §1

Staphylococcus aureus [21] = test: Effect on growth in Staphylococcus aureus MN8 at 0.75 mM after 24 hrs (reference value: 100%)
How it was run: as §1

Staphylococcus aureus [22] = test: microbe, parasite or virus in culture; settings: 24 h; remark: listed apart in the source
Staphylococcus aureus [23] = test: Effect on growth in Staphylococcus aureus MN8 at 3.75 mM after 24 hrs (reference value: 100%)
How it was run: as §1

Staphylococcus aureus [24] = test: Effect on growth in Staphylococcus aureus MN8 at 120.00 mM after 24 hrs (reference value: 100%)
How it was run: as §1

Staphylococcus aureus [25] = test: microbe, parasite or virus in culture; settings: 24 h; remark: listed apart in the source
Staphylococcus aureus [26] = test: microbe, parasite or virus in culture; settings: 24 h; remark: listed apart in the source
Staphylococcus aureus [27] = test: Effect on growth in Staphylococcus aureus MN8 at 80.00 mM after 24 hrs (reference value: 100%)
How it was run: as §1

Staphylococcus aureus [28] = test: Effect on growth in Staphylococcus aureus MN8 at 9.8 mM after 24 hrs (reference value: 100%)
How it was run: as §1

Staphylococcus aureus [29] = test: microbe, parasite or virus in culture; settings: 24 h; remark: listed apart in the source

Molecule CCCCCCCCCCCCCCOCCOCCOCCOC(=O)CCCCCCCCCCCCC has an inhibition at 10000 µM (Staphylococcus aureus [1]) of 22.2%, an Activity (Staphylococcus aureus [2]) of 106.6% and an Activity (Staphylococcus aureus [3]) of 143.3%. It also gave an inhibition at 2500 µM (Staphylococcus aureus [4]) of 64.9%, an inhibition at 5000 µM (Staphylococcus aureus [5]) of 47.4% and an Activity (Staphylococcus aureus [6]) of 108%.
CCCCCCCCCCCCOCCOCCOCCO gave an Activity (Staphylococcus aureus [7]) of 7.3% and an inhibition at 9000 µM (Staphylococcus aureus [8]) of 1%.
Oc1ccc(Cc2ccccc2)cc1 was tested, and the inhibition at 1000 µM (Staphylococcus aureus [9]) was 91%, the Activity (Staphylococcus aureus [10]) was 70.2% and the Activity (Staphylococcus aureus [11]) was 37.1%. For the same molecule, the inhibition at 2000 µM (Staphylococcus aureus [12]) was 77.2%.
CCCCCCCCCCCC(=O)OCC(O)CO (racemic) [GLYCEROL MONOLAURATE] gave an inhibition at 10700 µM (Staphylococcus aureus [13]) of 5.2% and an Activity (Staphylococcus aureus [14]) of 36.3%.
For CC(=O)Nc1ccc(O)cc1 [ACETAMINOPHEN], the Activity (Staphylococcus aureus [15]) was 44.2%, the Activity (Staphylococcus aureus [16]) was 13.2% and the “inhibition (INH)” value (Staphylococcus aureus [17]) was 10.8%. The “inhibition (INH)” value (Staphylococcus aureus [18]) was 56.3%.
CC(=O)N[C@@H](Cc1ccc(O)cc1)C(=O)O [ACETYL TYROSINE] was tested, and the Activity (Staphylococcus aureus [15]) was 47.5%, the Activity (Staphylococcus aureus [16]) was 19.9% and the “inhibition (INH)” value (Staphylococcus aureus [17]) was 47.1%. For the same molecule, the “inhibition (INH)” value (Staphylococcus aureus [18]) was 71.5%.
In the case of Nc1ccc(C(=O)O)cc1 [AMINOBENZOIC ACID], the “inhibition (INH)” value (Staphylococcus aureus [19]) is reported as 8.6% and the Activity (Staphylococcus aureus [20]) is reported as 11.8%.
For OCc1ccccc1 [BENZYL ALCOHOL], the Activity (Staphylococcus aureus [15]) was 49.7%, the Activity (Staphylococcus aureus [16]) was 8.9% and the “inhibition (INH)” value (Staphylococcus aureus [17]) was 13.8%. The “inhibition (INH)” value (Staphylococcus aureus [18]) was 43.5%.
CC(=O)/C=C/C1=C(C)CCCC1(C)C [BETA-IONONE] was tested, and the Activity (Staphylococcus aureus [21]) was 27.1%, the inhibition at 750 µM (Staphylococcus aureus [22]) was 10% and the Activity (Staphylococcus aureus [23]) was 1%.
Work on C/C=C/C/C=C/CCC(=O)[C@H]1O[C@H]1C(N)=O [CERULENIN] yielded an Activity (Staphylococcus aureus [24]) of 50%, an inhibition at 120000 µM (Staphylococcus aureus [25]) of 10.7% and an inhibition at 80000 µM (Staphylococcus aureus [26]) of 8.4%. The Activity (Staphylococcus aureus [27]) was 235.1%.
Molecule CCCCCCCCCCCC(=O)NCCOC(=O)C(CC(=O)[O-])S(=O)(=O)[O-].[Na+].[Na+] (stereo not drawn) [DISODIUM LAURAMIDO MEA] has an inhibition at 10700 µM (Staphylococcus aureus [13]) of 0.4% and an Activity (Staphylococcus aureus [14]) of 29.4%.
With CCCCCCCCCCCCOCCOCCOCCOC(=O)CC(C(=O)[O-])S(=O)(=O)[O-].[Na+].[Na+] (stereo not drawn) [DISODIUM LAURETH SULFOSUCCCINATE] the Activity (Staphylococcus aureus [28]) was 10.3% and the inhibition at 9800 µM (Staphylococcus aureus [29]) was 0.6%.
CCCCCCCCCCCC1=NCC[N+]1(CCOCC(=O)[O-])CC(=O)[O-].[Na+].[Na+].[OH-] (stereo not drawn) [DISODIUM LAUROAMPHODIACETATE] showed an inhibition at 10700 µM (Staphylococcus aureus [13]) of 1% and an Activity (Staphylococcus aureus [14]) of 11.3%.
With O=C(O)c1cc(O)c(O)c(O)c1 [GALLIC ACID] the Activity (Staphylococcus aureus [15]) was 45%, the Activity (Staphylococcus aureus [16]) was 2.6% and the “inhibition (INH)” value (Staphylococcus aureus [17]) was 8.7%. For the same molecule, the “inhibition (INH)” value (Staphylococcus aureus [18]) was 41.4%.
Work on CC(C)=CCC/C(C)=C/CO [GERANIOL] yielded an Activity (Staphylococcus aureus [21]) of 19.3%, an inhibition at 750 µM (Staphylococcus aureus [22]) of 0.7% and an Activity (Staphylococcus aureus [23]) of 3.9%.
